Test results: ChEMBL document CHEMBL1128448, “Synthesis and antifungal activity of new azole derivatives containing an N-acylmorpholine ring” (1995)
≈ marks a conversion by molar mass, not a printed value.

Columns and labels:
Candida albicans [1] = assay: […] Evaluation of minimum inhibitory concentration against Candida albicans 406; assay type: functional
Outline: (§1)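 Stocks are 800 μg/mL in 50% ethanol. Each plate gets 10 μL of inoculum at 10^5 cfu/mL. Incubation at 25 °C, 48 h for yeasts and 120 h for dermatophytes and molds. Organisms are ATCC strains or clinical isolates.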

Nakaseomyces glabratus = assay: In vitro evaluation of minimum inhibitory concentration against Torulopsis glabrata 78; assay type: functional; outline: as §1
Trichophyton benhamiae = assay: In vitro evaluation of minimum inhibitory concentration against Trichophyton mentagrophytes 23; assay type: functional, Arthroderma benhamiae; outline: as §1
Candida tropicalis = assay: In vitro evaluation of minimum inhibitory concentration against Candida tropicalis 2.11; assay type: functional; outline: as §1
Candida albicans [2] = assay: In vitro evaluation of minimum inhibitory concentration against Candida albicans 76; assay type: functional; outline: as §1
Mus sp. [3] = assay: In vivo evaluation of % survival rate after peroral administration on 9th day at dose 2.5 mg/kg; assay type: functional; conditions: Mus sp., po
Kluyveromyces marxianus = assay: In vitro evaluation of minimum inhibitory concentration against Candida pseudotropicalis 13; assay type: functional; outline: as §1
Mus sp. [4] = assay: In vivo evaluation of % survival rate after peroral administration on 3rd day at dose 2.5 mg/kg; assay type: functional; conditions: Mus sp., po
Candida parapsilosis = assay: In vitro evaluation of minimum inhibitory concentration against Candida parapsilosis 61; assay type: functional; outline: as §1
Mus sp. [5] = assay: In vivo evaluation of % survival rate after peroral administration on 5th day at dose 2.5 mg/kg; assay type: functional; conditions: Mus sp., po
Mus sp. [6] = assay: In vivo evaluation of % survival rate after peroral administration on 9th day at dose 1 mg/kg; assay type: functional; conditions: route oral, 1 mg/kg
Aspergillus flavus = assay: In vitro evaluation of minimum inhibitory concentration against Aspergillus flavus 19; assay type: functional; outline: as §1
Nannizzia gypsea = assay: In vitro evaluation of minimum inhibitory concentration against Microsporum gypseum 22; assay type: functional; outline: as §1
Mus sp. [7] = assay: In vivo evaluation of % survival rate after peroral administration on 7th day at dose 1 mg/kg; assay type: functional; conditions: route oral, 1 mg/kg
Trichophyton rubrum = assay: In vitro evaluation of minimum inhibitory concentration against Trichophyton rubrum 90; assay type: functional; outline: as §1
Rhodotorula mucilaginosa = assay: In vitro evaluation of minimum inhibitory concentration against Rhodotorula rubra 16; assay type: functional; outline: as §1
Aspergillus niger = assay: In vitro evaluation of minimum inhibitory concentration against Aspergillus niger 18; assay type: functional; outline: as §1
Mus sp. [8] = assay: In vivo evaluation of % survival rate after peroral administration on 7th day at dose 2.5 mg/kg; assay type: functional; conditions: Mus sp., po
Pichia kudriavzevii = assay: In vitro evaluation of minimum inhibitory concentration against Candida krusei 70; assay type: functional; outline: as §1
Candida albicans [9] = assay: […] Evaluation of minimum inhibitory concentration against Candida albicans 60; assay type: functional; outline: as §1
Microsporum canis = assay: In vitro evaluation of minimum inhibitory concentration against Microsporum canis 47; assay type: functional; outline: as §1
[10] = tested on: Meyerozyma guilliermondii; assay: In vitro evaluation of minimum inhibitory concentration against Candida guilliermondii 26; assay type: functional; outline: as §1
Aspergillus fumigatus = assay: In vitro evaluation of minimum inhibitory concentration against Aspergillus fumigatus 33; assay type: functional; outline: as §1
Candida albicans [11] = assay: In vivo evaluation of minimum inhibitory concentration against Candida albicans 60; assay type: functional; conditions: Candida albicans; read-out: MIC
Outline: (§2)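 Broth macrodilution MIC following NCCLS M27-P, in RPMI-1640 buffered with 0.165 M MOPS. Fluconazole was dissolved in water and other drugs in DMSO. C. parapsilosis ATCC 22019 served as the reference strain in every run. MIC was the lowest concentration giving turbidity at or below the 80% inhibition standard.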

Candida albicans [12] = assay: In vivo evaluation of minimum inhibitory concentration against Candida albicans 406; assay type: functional; conditions: Candida albicans; read-out: MIC; outline: as §2
Mus sp. [13] = assay: In vivo evaluation of % survival rate after peroral administration on 3rd day at dose 1 mg/kg; assay type: functional; conditions: Mus sp., po
Mus sp. [14] = assay: In vivo evaluation of % survival rate after peroral administration on 5th day at dose 1 mg/kg; assay type: functional; conditions: Mus sp., po
[15] = Nakaseomyces glabratus, read-out: MIC
[16] = Trichophyton benhamiae, read-out: MIC
[17] = Candida tropicalis, read-out: MIC
[18] = Candida albicans, read-out: MIC
[19] = Kluyveromyces marxianus, read-out: MIC
[20] = Lodderomyces parapsilosis, read-out: MIC
[21] = Aspergillus flavus, read-out: MIC
[22] = Nannizzia gypsea, read-out: MIC
[23] = Trichophyton rubrum, read-out: MIC
[24] = Rhodotorula mucilaginosa, read-out: MIC
[25] = Aspergillus niger, read-out: MIC
[26] = Pichia kudriavzevii, read-out: MIC
[27] = Microsporum canis, read-out: MIC
[28] = Meyerozyma guilliermondii, read-out: MIC
[29] = Aspergillus fumigatus, read-out: MIC

Row | SMILES | survival at 2.5 mg/kg (Mus sp. [3]) [%] | survival at 2.5 mg/kg (Mus sp. [4]) [%] | survival at 2.5 mg/kg (Mus sp. [5]) [%] | survival at 2.5 mg/kg (Mus sp. [8]) [%] | MIC (Nakaseomyces glabratus; [15]) [µg/mL] | MIC (Trichophyton benhamiae; [16]) [µg/mL] | MIC (Candida tropicalis; [17]) [µg/mL] | MIC (Candida albicans [2]; [18]) [µg/mL] | MIC (Kluyveromyces marxianus; [19]) [µg/mL] | MIC (Candida parapsilosis; [20]) [µg/mL] | MIC (Aspergillus flavus; [21]) [µg/mL] | MIC (Nannizzia gypsea; [22]) [µg/mL] | MIC (Candida albicans [11]) [µg/mL] | MIC (Trichophyton rubrum; [23]) [µg/mL] | MIC (Rhodotorula mucilaginosa; [24]) [µg/mL] | MIC (Aspergillus niger; [25]) [µg/mL] | MIC (Pichia kudriavzevii; [26]) [µg/mL] | MIC (Candida albicans [12]) [µg/mL] | MIC (Microsporum canis; [27]) [µg/mL] | MIC [10, 28] [µg/mL] | other results
1 | C[C@@H](NC(=O)c1ccc(C(F)(F)F)cc1)[C@](O)(Cn1cncn1)c1ccc(F)cc1F (racemic) | 100 | 100 | 100 | 100 |  |  |  |  |  |  |  |  |  |  |  |  |  |  |  |  | MIC (Candida albicans [1]): 0.31 µg/mL (≈ 0.704 µM); MIC (Nakaseomyces glabratus): >80 µg/mL; MIC (Trichophyton benhamiae): >80 µg/mL; MIC (Candida tropicalis): 80 µg/mL (≈ 182 µM); MIC (Candida albicans [2]): 80 µg/mL (≈ 182 µM); MIC (Kluyveromyces marxianus): 40 µg/mL (≈ 90.8 µM); MIC (Candida parapsilosis): 20 µg/mL (≈ 45.4 µM); Survival (Mus sp. [6]): 60%; MIC (Aspergillus flavus): >40 µg/mL; MIC (Nannizzia gypsea): >80 µg/mL; Survival (Mus sp. [7]): 80%; MIC (Trichophyton rubrum): >40 µg/mL; MIC (Rhodotorula mucilaginosa): 2.5 µg/mL (≈ 5.68 µM); MIC (Aspergillus niger): >80 µg/mL; MIC (Pichia kudriavzevii): >80 µg/mL; MIC (Candida albicans [9]): 0.63 µg/mL (≈ 1.43 µM); MIC (Microsporum canis): >80 µg/mL; MIC [10]: 2.5 µg/mL (≈ 5.68 µM); MIC (Aspergillus fumigatus): >80 µg/mL
2 | C[C@H]1N(C(=O)c2ccc(C(F)(F)F)cc2)CC(=O)O[C@@]1(Cn1cncn1)c1ccc(F)cc1F (racemic) | 70 | 100 | 100 | 95 | > 80 | > 80 | > 80 | > 80 | 80 (≈ 167 µM) | > 80 | > 80 | > 80 | 80 (≈ 167 µM) | > 80 | > 80 | > 80 | > 80 | 40 (≈ 83.3 µM) | > 80 | > 80 | Survival (Mus sp. [6]): 0%; Survival (Mus sp. [7]): 30%; survival at 1 mg/kg (Mus sp. [13]): 95%; survival at 1 mg/kg (Mus sp. [14]): 85%; MIC (Aspergillus fumigatus; [29]): > 80 µg/mL
3 | C[C@H]1N(C(=O)c2ccc(C(F)(F)F)cc2F)CC(=O)O[C@@]1(Cn1cncn1)c1ccc(F)cc1F (racemic) | 90 | 100 | 100 | 100 | > 80 | > 80 | 80 (≈ 161 µM) | 40 (≈ 80.3 µM) | 80 (≈ 161 µM) | 80 (≈ 161 µM) | > 80 | > 80 | 20 (≈ 40.1 µM) | > 80 | > 80 | > 80 | > 80 | 20 (≈ 40.1 µM) | > 80 | > 80 | MIC (Aspergillus fumigatus; [29]): > 80 µg/mL
4 | C[C@H]1N(C(=O)c2ccccc2)CCO[C@@]1(Cn1cncn1)c1ccccc1 (racemic) | 0 | 40 | 0 | 0 | > 80 | > 80 | > 80 | > 80 | > 80 | > 80 | > 80 | > 80 | > 80 | > 80 | > 80 | > 80 | > 80 | > 80 | > 80 | > 80 | MIC (Aspergillus fumigatus; [29]): > 80 µg/mL
5 | C[C@H]1N(C(=O)c2ccc(OCC(F)(F)C(F)F)cc2)CC(=O)O[C@@]1(Cn1cncn1)c1ccc(Cl)cc1Cl (racemic) | 60 | 90 | 90 | 80 | > 80 | > 80 | 80 (≈ 139 µM) | 20 (≈ 34.8 µM) | 10 (≈ 17.4 µM) | 20 (≈ 34.8 µM) | > 80 | 80 (≈ 139 µM) | 2.5 (≈ 4.35 µM) | > 80 | 80 (≈ 139 µM) | > 80 | > 80 | 1.25 (≈ 2.17 µM) | > 80 | 80 (≈ 139 µM) | MIC (Aspergillus fumigatus; [29]): > 80 µg/mL
